The structures appear in SMILES notation. Bridge positions count the residues as written; N and C are the ends. Square brackets hold non-standard residues; d marks the D form. Peptide text beside a SMILES is read from it. Nle = CCCC[C@H](N)C(=O)O; Nva = CCC[C@H](N)C(=O)O; Abu = CC[C@H](N)C(=O)O

This experiment has as its target Neuronal acetylcholine receptor; alpha3/beta4 (Rattus norvegicus) (UniProt P04757+P12392). As to the kind of experiment: Antagonist activity at rat alpha3beta4 nAChR expressed in HEK293 cells assessed as inhibition of epibatadine-induced effect at 10 uM after 30 mins by fluorescent membrane potential assay relative to mecamylamine. It counts as cell-based. A digest of the protocol: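 Rat α3β4 nAChR stably expressed in HEK293 cells; crude, SPE-desalted individual peptides tested at 10 μM in HBSS with membrane potential blue dye, 30 min at 37 °C. Fluorescence change read after epibatidine (0.1 μM). Percent inhibition set against 10 μM mecamylamine taken as 100%.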
On to `CCCC[C@@H]1NC(=O)[C@H](CO)NC(=O)[C@@H]2CSSC[C@@H](C(=O)O)NC(=O)[C@@H]3CCCN3C(=O)[C@H](CCC)NC(=O)[C@H](Cc3c[nH]c4ccccc34)NC(=O)[C@H](Cc3ccccc3)NC(=O)[C@H](CSSC[C@H](NC(=O)CN)C(=O)N2)NC(=O)[C@@H]2CCCN2C(=O)[C@@H]2CCCN2C1=O` (H-GCCS[Nle]PPCFW[Nva]PC-OH; disulfide 2-8, 3-13), for which the inhibition came out at 37.1%.

On to `CCCC[C@@H]1NC(=O)[C@H](Cc2c[nH]c3ccccc23)NC(=O)[C@H]([C@H](C)CC)NC(=O)[C@@H]2CSSC[C@H](NC(=O)CN)C(=O)N[C@@H](CSSC[C@@H](C(=O)O)NC(=O)[C@H](Cc3ccc(O)cc3)NC1=O)C(=O)N[C@@H](CO)C(=O)N[C@@H](CCCC)C(=O)N1CCC[C@H]1C(=O)N1CCC[C@H]1C(=O)N2`, for which the inhibition was found to be 51.8%.

`CCCC[C@@H]1NC(=O)[C@H](Cc2c[nH]c3ccccc23)NC(=O)[C@H]([C@H](C)CC)NC(=O)[C@@H]2CSSC[C@H](NC(=O)CN)C(=O)N[C@@H](CSSC[C@@H](C(=O)O)NC(=O)[C@H](Cc3ccc(O)cc3)NC1=O)C(=O)N[C@@H](CO)C(=O)N[C@@H](CCCC)C(=O)N1CCC[C@H]1C(=O)N[C@@H](CC)C(=O)N2`: the inhibition turned out to be 68.6%.

For `CCCC[C@@H]1NC(=O)[C@H](Cc2c[nH]c3ccccc23)NC(=O)[C@H](Cc2ccccc2)NC(=O)[C@@H]2CSSC[C@H](NC(=O)CN)C(=O)N[C@@H](CSSC[C@@H](C(=O)O)NC(=O)[C@@H]3CCCN3C1=O)C(=O)N[C@@H](CO)C(=O)N[C@@H](CCCC)C(=O)N1CCC[C@H]1C(=O)N1CCC[C@H]1C(=O)N2` (H-GCCS[Nle]PPCFW[Nle]PC-OH; disulfide 2-8, 3-13), the inhibition worked out at 14.2%.

`CCCC[C@@H]1NC(=O)[C@H](CC)NC(=O)[C@H]([C@H](C)CC)NC(=O)[C@@H]2CSSC[C@H](NC(=O)CN)C(=O)N[C@@H](CSSC[C@@H](C(=O)O)NC(=O)[C@H](Cc3ccc(O)cc3)NC1=O)C(=O)N[C@@H](CO)C(=O)N[C@@H](CCCC)C(=O)N1CCC[C@H]1C(=O)N[C@@H](CC)C(=O)N2`: the inhibition was 72.6%.

For `CCC[C@@H]1NC(=O)[C@H](Cc2c[nH]c3ccccc23)NC(=O)[C@H]([C@H](C)CC)NC(=O)[C@@H]2CSSC[C@H](NC(=O)CN)C(=O)N[C@@H](CSSC[C@@H](C(=O)O)NC(=O)[C@@H]3CCCN3C1=O)C(=O)N[C@@H](CO)C(=O)N[C@@H](Cc1cnc[nH]1)C(=O)N1CCC[C@H]1C(=O)N[C@@H](CC)C(=O)N2`, the inhibition was 38.7%.

Turning to `CCCC[C@@H]1NC(=O)[C@H](CO)NC(=O)[C@@H]2CSSC[C@@H](C(=O)O)NC(=O)[C@H](Cc3ccc(O)cc3)NC(=O)[C@H](CCC)NC(=O)[C@H](Cc3c[nH]c4ccccc34)NC(=O)[C@H]([C@H](C)CC)NC(=O)[C@H](CSSC[C@H](NC(=O)CN)C(=O)N2)NC(=O)[C@@H]2CCCN2C(=O)[C@@H]2CCCN2C1=O`, the inhibition turned out to be 58.3%.

`CCCC[C@@H]1NC(=O)[C@H](Cc2c[nH]c3ccccc23)NC(=O)[C@H]([C@H](C)CC)NC(=O)[C@@H]2CSSC[C@H](NC(=O)CN)C(=O)N[C@@H](CSSC[C@@H](C(=O)O)NC(=O)[C@@H]3CCCN3C1=O)C(=O)N[C@@H](CO)C(=O)N[C@@H](CCCC)C(=O)N1CCC[C@H]1C(=O)N1CCC[C@H]1C(=O)N2`: the inhibition worked out at 6.3%.

Take `CCCC[C@@H]1NC(=O)[C@H](CC2C=Nc3ccccc32)NC(=O)[C@H]([C@H](C)CC)NC(=O)[C@@H]2CSSC[C@H](NC(=O)CN)C(=O)N[C@@H](CSSC[C@@H](C(=O)O)NC(=O)[C@@H]3CCCN3C1=O)C(=O)N[C@@H](CO)C(=O)N[C@@H](CCCC)C(=O)N1CCC[C@H]1C(=O)N[C@@H](CC)C(=O)N2` (stereo partly drawn): the inhibition was determined as 51.4%.

On to `CCCC[C@@H]1NC(=O)[C@H](CO)NC(=O)[C@@H]2CSSC[C@@H](C(=O)O)NC(=O)[C@H](Cc3ccc(O)cc3)NC(=O)[C@H](CCC)NC(=O)[C@H](Cc3c[nH]c4ccccc34)NC(=O)[C@H]([C@H](C)CC)NC(=O)[C@H](CSSC[C@H](NC(=O)CN)C(=O)N2)NC(=O)[C@H](CC)NC(=O)[C@@H]2CCCN2C1=O`, for which the inhibition came to 61.9%.

Consider `CCCC[C@@H]1NC(=O)[C@H](Cc2c[nH]c3ccccc23)NC(=O)[C@H](Cc2ccccc2)NC(=O)[C@@H]2CSSC[C@H](NC(=O)CN)C(=O)N[C@@H](CSSC[C@@H](C(=O)O)NC(=O)[C@H](Cc3ccc(O)cc3)NC1=O)C(=O)N[C@@H](CO)C(=O)N[C@@H](CCCC)C(=O)N1CCC[C@H]1C(=O)N[C@@H](CC)C(=O)N2` (H-GCCS[Nle]P[Abu]CFW[Nle]YC-OH; disulfide 2-8, 3-13), for which the inhibition stood at 76%.

As for `CCCC[C@@H]1NC(=O)[C@H](CO)NC(=O)[C@@H]2CSSC[C@@H](C(=O)O)NC(=O)[C@@H]3CCCN3C(=O)[C@H](CCC)NC(=O)[C@H](CC)NC(=O)[C@H](Cc3ccccc3)NC(=O)[C@H](CSSC[C@H](NC(=O)CN)C(=O)N2)NC(=O)[C@H](CC)NC(=O)[C@@H]2CCCN2C1=O` (H-GCCS[Nle]P[Abu]CF[Abu][Nva]PC-OH; disulfide 2-8, 3-13), the inhibition amounted to 40.3%.

In the case of `CCC[C@@H]1NC(=O)[C@H](CC)NC(=O)[C@H]([C@H](C)CC)NC(=O)[C@@H]2CSSC[C@H](NC(=O)CN)C(=O)N[C@@H](CSSC[C@@H](C(=O)O)NC(=O)[C@@H]3CCCN3C1=O)C(=O)N[C@@H](CO)C(=O)N[C@@H](Cc1cnc[nH]1)C(=O)N1CCC[C@H]1C(=O)N[C@@H](CC)C(=O)N2`, the inhibition was found to be 41.2%.

As for `CCCC[C@@H]1NC(=O)[C@H](CC)NC(=O)[C@H]([C@H](C)CC)NC(=O)[C@@H]2CSSC[C@H](NC(=O)CN)C(=O)N[C@@H](CSSC[C@@H](C(=O)O)NC(=O)[C@@H]3CCCN3C1=O)C(=O)N[C@@H](CO)C(=O)N[C@@H](Cc1cnc[nH]1)C(=O)N1CCC[C@H]1C(=O)N1CCC[C@H]1C(=O)N2`, the inhibition turned out to be 38.1%.

On to `CCCC[C@@H]1NC(=O)[C@H](CO)NC(=O)[C@@H]2CSSC[C@@H](C(=O)O)NC(=O)[C@H](Cc3ccc(O)cc3)NC(=O)[C@H](CCC)NC(=O)[C@H](Cc3c[nH]c4ccccc34)NC(=O)[C@H](Cc3ccccc3)NC(=O)[C@H](CSSC[C@H](NC(=O)CN)C(=O)N2)NC(=O)[C@@H]2CCCN2C(=O)[C@@H]2CCCN2C1=O` (H-GCCS[Nle]PPCFW[Nva]YC-OH; disulfide 2-8, 3-13), for which the inhibition is 61.6%.

As for `CCCC[C@@H]1NC(=O)[C@H](CC)NC(=O)[C@H]([C@H](C)CC)NC(=O)[C@@H]2CSSC[C@H](NC(=O)CN)C(=O)N[C@@H](CSSC[C@@H](C(=O)O)NC(=O)[C@@H]3CCCN3C1=O)C(=O)N[C@@H](CO)C(=O)N[C@@H](CCCC)C(=O)N1CCC[C@H]1C(=O)N1CCC[C@H]1C(=O)N2`, the inhibition amounted to 31.3%.

As to `CCC[C@@H]1NC(=O)[C@H](Cc2c[nH]c3ccccc23)NC(=O)[C@H]([C@H](C)CC)NC(=O)[C@@H]2CSSC[C@H](NC(=O)CN)C(=O)N[C@@H](CSSC[C@@H](C(=O)O)NC(=O)[C@H](Cc3ccc(O)cc3)NC1=O)C(=O)N[C@@H](CO)C(=O)N[C@@H](Cc1cnc[nH]1)C(=O)N1CCC[C@H]1C(=O)N[C@@H](CC)C(=O)N2`, the inhibition amounted to 47.5%.

For `CCCC[C@@H]1NC(=O)[C@H](CC)NC(=O)[C@H]([C@H](C)CC)NC(=O)[C@@H]2CSSC[C@H](NC(=O)CN)C(=O)N[C@@H](CSSC[C@@H](C(=O)O)NC(=O)[C@@H]3CCCN3C1=O)C(=O)N[C@@H](CO)C(=O)N[C@@H](CCCC)C(=O)N1CCC[C@H]1C(=O)N[C@@H](CC)C(=O)N2`, the inhibition was found to be 42.9%.

In general, inhibition refers to the percentage by which the read-out fell short of the control.
